Source: ChEMBL document CHEMBL1949510, “Design and synthesis of 6,6-fused heterocyclic amides as raf kinase inhibitors” (Bioorg Med Chem Lett, 2012)

Legend:
[1] = target: T1, Serine/threonine-protein kinase B-raf (Homo sapiens, UniProt P15056, V600E); test: Inhibition of N-terminus His6-tagged Braf V600E mutant expressed in insect Sf9 cells assessed as Mek phosphorylation after 2 hrs by ELISA
In short: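 Biochemical assay with the purified BrafV600E kinase domain, not the full-length protein.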

[2] = target: T1, Serine/threonine-protein kinase B-raf; test: Inhibition of Braf V600E mutant-mediated Erk phosphorylation in human SK-MEL-28 cells after 4 hrs by Western blot analysis; assay type: cell-based
[3] = Apparent permeability from apical to basolateral side in human Caco2 cells; assay type: ADME, cell-based; conditions: Caco-2
[4] = Solubility of the compound at pH 7; assay type: physicochemical; conditions: buffer
[5] = target: T2, Receptor-type tyrosine-protein kinase FLT3 (Homo sapiens, UniProt P36888); test: Inhibition of Flt3
T2 sequence (P36888 whole entry): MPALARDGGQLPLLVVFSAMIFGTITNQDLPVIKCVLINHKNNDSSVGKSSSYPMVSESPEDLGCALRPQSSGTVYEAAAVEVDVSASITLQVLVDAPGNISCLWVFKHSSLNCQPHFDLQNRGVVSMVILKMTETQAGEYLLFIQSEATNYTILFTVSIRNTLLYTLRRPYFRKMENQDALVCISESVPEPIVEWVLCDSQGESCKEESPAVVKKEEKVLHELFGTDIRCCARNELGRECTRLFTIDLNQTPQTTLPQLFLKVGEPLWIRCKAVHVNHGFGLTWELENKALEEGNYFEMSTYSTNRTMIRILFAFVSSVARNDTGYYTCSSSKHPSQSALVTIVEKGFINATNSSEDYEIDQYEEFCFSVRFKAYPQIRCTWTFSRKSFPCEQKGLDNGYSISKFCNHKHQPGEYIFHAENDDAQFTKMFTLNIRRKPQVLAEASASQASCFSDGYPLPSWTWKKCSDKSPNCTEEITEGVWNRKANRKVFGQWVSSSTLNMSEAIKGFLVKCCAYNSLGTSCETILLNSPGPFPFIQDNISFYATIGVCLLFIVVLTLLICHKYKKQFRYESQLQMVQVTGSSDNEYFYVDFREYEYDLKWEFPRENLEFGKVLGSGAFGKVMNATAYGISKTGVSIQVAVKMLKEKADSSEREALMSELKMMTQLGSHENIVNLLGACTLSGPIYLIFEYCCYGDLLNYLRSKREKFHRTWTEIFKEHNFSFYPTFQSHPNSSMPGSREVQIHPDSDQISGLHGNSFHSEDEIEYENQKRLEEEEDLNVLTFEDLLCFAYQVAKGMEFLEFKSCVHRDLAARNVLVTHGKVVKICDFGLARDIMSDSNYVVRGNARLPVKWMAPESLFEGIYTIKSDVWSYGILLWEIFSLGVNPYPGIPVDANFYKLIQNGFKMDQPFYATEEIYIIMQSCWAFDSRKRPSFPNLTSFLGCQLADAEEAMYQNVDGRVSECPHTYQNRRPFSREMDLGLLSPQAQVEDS
In short: (§1)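 Selectivity profiling panel of 50 kinases spanning RTKs, STKs, TKs and AGC kinases.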

[6] = target: Vascular endothelial growth factor receptor 2 (Homo sapiens, UniProt P35968); test: Inhibition of KDR; in short: as §1
Sequence of Vascular endothelial growth factor receptor 2 (P35968 whole entry): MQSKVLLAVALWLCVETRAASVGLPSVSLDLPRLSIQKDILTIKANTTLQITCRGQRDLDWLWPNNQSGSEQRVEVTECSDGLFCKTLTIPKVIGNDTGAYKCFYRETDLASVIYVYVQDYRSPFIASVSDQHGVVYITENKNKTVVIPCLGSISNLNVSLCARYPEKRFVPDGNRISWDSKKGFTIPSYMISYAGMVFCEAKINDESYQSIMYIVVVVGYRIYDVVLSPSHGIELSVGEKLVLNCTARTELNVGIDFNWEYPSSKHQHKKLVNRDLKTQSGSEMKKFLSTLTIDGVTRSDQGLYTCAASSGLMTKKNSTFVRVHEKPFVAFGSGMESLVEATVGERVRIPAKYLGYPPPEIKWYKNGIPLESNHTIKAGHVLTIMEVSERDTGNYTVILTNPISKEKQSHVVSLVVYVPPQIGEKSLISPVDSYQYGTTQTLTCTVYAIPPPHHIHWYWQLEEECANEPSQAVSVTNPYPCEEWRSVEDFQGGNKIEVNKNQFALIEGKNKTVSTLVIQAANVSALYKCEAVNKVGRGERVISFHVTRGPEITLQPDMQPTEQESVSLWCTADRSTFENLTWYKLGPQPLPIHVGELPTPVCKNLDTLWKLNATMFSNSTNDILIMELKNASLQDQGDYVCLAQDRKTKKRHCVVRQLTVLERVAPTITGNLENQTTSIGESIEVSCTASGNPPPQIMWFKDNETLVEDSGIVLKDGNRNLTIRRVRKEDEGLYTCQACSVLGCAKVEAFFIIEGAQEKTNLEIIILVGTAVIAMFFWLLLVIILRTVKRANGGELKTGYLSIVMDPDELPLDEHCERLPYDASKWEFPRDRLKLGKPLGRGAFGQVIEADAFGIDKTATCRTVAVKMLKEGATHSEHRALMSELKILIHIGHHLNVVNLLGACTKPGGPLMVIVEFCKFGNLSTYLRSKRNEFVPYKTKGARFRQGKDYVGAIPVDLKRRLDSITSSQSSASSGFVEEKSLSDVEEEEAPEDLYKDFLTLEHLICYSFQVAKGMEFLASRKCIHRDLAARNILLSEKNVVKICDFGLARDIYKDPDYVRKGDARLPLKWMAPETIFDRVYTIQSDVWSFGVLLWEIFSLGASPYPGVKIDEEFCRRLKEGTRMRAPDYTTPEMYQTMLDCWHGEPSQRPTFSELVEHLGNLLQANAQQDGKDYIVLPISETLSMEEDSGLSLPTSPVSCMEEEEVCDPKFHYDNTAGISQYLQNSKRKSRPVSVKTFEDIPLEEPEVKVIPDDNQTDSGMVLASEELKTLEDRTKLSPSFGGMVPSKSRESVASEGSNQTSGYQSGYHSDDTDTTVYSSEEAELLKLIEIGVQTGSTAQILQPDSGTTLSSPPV

[7] = target: Macrophage colony-stimulating factor 1 receptor (Homo sapiens, UniProt P07333); test: Inhibition of CSFR1; in short: as §1
Sequence of Macrophage colony-stimulating factor 1 receptor (P07333 whole entry): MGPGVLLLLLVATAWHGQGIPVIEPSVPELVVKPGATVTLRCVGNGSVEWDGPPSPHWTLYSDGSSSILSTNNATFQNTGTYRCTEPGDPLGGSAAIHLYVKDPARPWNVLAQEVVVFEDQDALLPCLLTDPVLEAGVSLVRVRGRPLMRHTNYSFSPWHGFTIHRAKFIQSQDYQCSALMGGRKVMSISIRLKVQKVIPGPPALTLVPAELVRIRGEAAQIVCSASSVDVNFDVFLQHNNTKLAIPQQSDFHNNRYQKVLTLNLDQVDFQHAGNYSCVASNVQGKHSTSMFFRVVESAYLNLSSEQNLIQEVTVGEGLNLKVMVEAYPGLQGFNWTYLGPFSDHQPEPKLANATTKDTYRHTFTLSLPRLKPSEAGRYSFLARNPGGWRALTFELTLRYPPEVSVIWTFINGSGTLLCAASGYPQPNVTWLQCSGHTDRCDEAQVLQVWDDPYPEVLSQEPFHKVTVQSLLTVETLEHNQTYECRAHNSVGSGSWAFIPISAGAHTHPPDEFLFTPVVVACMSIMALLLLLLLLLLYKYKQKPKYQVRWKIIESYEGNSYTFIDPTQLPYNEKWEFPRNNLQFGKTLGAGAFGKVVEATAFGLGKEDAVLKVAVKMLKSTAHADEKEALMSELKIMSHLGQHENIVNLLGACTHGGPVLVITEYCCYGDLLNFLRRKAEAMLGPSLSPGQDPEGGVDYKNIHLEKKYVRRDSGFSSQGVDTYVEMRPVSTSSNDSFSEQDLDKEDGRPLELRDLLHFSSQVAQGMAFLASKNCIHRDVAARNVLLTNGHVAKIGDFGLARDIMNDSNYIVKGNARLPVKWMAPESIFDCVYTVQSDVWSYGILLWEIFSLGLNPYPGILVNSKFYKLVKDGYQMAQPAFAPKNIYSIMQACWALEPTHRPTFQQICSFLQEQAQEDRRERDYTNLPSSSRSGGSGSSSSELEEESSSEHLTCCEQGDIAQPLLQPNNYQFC

[8] = target: Tyrosine-protein kinase ABL1 (Homo sapiens, UniProt P00519); test: Inhibition of cABL; in short: as §1
Sequence of Tyrosine-protein kinase ABL1 (P00519 whole entry): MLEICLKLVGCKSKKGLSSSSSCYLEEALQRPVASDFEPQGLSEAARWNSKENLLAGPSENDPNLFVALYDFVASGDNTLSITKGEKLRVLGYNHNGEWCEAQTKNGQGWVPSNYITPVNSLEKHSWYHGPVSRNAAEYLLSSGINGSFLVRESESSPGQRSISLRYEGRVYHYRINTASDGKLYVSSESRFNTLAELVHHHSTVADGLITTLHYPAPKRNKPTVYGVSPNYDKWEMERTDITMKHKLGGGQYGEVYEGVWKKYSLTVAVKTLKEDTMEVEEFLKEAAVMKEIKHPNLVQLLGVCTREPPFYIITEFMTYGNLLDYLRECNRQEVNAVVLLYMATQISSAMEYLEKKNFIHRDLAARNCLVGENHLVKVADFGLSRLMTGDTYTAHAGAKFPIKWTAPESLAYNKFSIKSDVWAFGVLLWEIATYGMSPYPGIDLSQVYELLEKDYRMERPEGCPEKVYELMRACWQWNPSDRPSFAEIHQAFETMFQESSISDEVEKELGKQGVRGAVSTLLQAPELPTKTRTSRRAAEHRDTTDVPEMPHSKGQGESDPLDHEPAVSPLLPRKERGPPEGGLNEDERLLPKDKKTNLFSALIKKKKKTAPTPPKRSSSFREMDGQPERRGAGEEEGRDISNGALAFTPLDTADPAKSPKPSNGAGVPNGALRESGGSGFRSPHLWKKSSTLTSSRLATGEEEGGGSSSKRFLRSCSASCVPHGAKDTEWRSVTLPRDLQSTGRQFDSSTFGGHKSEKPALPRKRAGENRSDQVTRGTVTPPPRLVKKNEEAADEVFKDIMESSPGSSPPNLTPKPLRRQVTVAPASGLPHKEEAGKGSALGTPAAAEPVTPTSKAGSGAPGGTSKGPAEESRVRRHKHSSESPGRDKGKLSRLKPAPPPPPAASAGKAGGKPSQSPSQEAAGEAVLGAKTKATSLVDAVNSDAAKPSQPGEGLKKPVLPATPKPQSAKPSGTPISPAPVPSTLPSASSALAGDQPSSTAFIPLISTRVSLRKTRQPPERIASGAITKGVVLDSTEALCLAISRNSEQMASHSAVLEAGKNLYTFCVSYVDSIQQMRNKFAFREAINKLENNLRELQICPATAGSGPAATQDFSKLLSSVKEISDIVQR

Mus musculus = test: Volume of distribution in mouse at 20 mg/kg, po administered as single dose; assay type: ADME, organism-based; set-up: dose 20 mg/kg, route oral; conditions: in vivo
[9] = Oral bioavailability in mouse at 20 mg/kg administered as single dose; assay type: ADME, organism-based; conditions: in vivo
[10] = Clearance in mouse at 20 mg/kg, po administered as single dose; assay type: ADME, organism-based; set-up: dose 20 mg/kg, route oral; conditions: in vivo
[11] = Half life in mouse at 20 mg/kg, po administered as single dose; assay type: ADME, organism-based; set-up: dose 20 mg/kg, route oral; conditions: in vivo

T1 sequence (P15056 2-766 V600E limits assumed): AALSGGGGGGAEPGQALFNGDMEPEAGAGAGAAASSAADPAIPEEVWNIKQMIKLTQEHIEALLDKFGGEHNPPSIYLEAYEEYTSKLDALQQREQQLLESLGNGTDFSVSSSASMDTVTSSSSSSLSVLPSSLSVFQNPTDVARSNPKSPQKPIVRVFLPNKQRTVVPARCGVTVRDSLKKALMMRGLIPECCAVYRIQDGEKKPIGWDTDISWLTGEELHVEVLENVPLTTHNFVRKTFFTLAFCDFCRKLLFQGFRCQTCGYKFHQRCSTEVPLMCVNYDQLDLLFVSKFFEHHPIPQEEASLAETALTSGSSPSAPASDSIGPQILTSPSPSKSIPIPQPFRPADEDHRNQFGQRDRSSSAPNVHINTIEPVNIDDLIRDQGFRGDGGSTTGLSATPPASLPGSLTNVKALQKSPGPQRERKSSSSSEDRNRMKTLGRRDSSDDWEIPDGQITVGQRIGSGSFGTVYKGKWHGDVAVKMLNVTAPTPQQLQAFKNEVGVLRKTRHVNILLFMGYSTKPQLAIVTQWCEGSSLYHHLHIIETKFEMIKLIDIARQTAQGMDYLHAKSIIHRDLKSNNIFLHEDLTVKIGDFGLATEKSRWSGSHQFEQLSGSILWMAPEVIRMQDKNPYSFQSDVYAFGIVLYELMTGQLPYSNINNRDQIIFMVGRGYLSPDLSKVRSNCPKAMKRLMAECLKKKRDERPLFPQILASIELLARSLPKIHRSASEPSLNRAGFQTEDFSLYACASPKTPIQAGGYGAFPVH

Row | Compound | IC50 [1] | EC50 [2] | Papp A→B [3] | solubility [4] | IC50 [5] | IC50 [6] | IC50 [7] | IC50 [8] | Vd (Mus musculus) | bioavailability [9] | CL/F [10] | half-life [11]
1 | CNC(=O)c1cc(Oc2ccc3nc(Nc4ccccc4)ncc3c2)ccn1 | 2200 nM | > 10 µM | < 1 ×10⁻⁶ cm/s | < 1 µM |  |  |  |  |  |  |  | 
2 | CNC(=O)c1cc(Oc2ccc3nc(Nc4ccccc4Br)ncc3c2)ccn1 | 24000 nM | > 10 µM | < 1 ×10⁻⁶ cm/s | < 1 µM |  |  |  |  |  |  |  | 
3 | CCc1ccccc1Nc1ncc2cc(Oc3ccnc(C(=O)NC)c3)ccc2n1 | 1300 nM | > 10 µM | < 1 ×10⁻⁶ cm/s | < 1 µM |  |  |  |  |  |  |  | 
4 | CNC(=O)c1cc(Oc2ccc3nc(Nc4ccccc4Oc4ccccc4)ncc3c2)ccn1 | 5300 nM | > 10 µM | < 1 ×10⁻⁶ cm/s | < 1 µM |  |  |  |  |  |  |  | 
5 | CNC(=O)c1cc(Oc2ccc3nc(Nc4cccc(Cl)c4)ncc3c2)ccn1 | 660 nM | > 10 µM | < 1 ×10⁻⁶ cm/s | < 1 µM |  |  |  |  |  |  |  | 
6 | CNC(=O)c1cc(Oc2ccc3nc(Nc4cccc(Br)c4)ncc3c2)ccn1 | 180 nM | > 10 µM | < 1 ×10⁻⁶ cm/s | < 1 µM |  |  |  |  |  |  |  | 
7 | CNC(=O)c1cc(Oc2ccc3nc(Nc4cccc(C(C)(C)C)c4)ncc3c2)ccn1 | 45 nM | > 10 µM | < 1 ×10⁻⁶ cm/s | < 1 µM | < 1000 nM | < 1000 nM | < 1000 nM | < 1000 nM |  |  |  | 
8 | CNC(=O)c1cc(Oc2ccc3nc(Nc4cccc(C(F)(F)F)c4)ncc3c2)ccn1 | 640 nM | > 10 µM | < 1 ×10⁻⁶ cm/s | < 1 µM |  |  |  |  |  |  |  | 
9 | CNC(=O)c1cc(Oc2ccc3nc(Nc4cccc(OC(F)(F)F)c4)ncc3c2)ccn1 | 70 nM | > 10 µM | < 1 ×10⁻⁶ cm/s | < 1 µM |  |  |  |  |  |  |  | 
10 | CNC(=O)c1cc(Oc2ccc3nc(Nc4cccc(C(C)C)c4)ncc3c2)ccn1 | 150 nM | > 10 µM | < 1 ×10⁻⁶ cm/s | < 1 µM |  |  |  |  | 4717 mL/kg | 35% | 53.1 mL/min/kg | 468 min
11 | CNC(=O)c1cc(Oc2ccc3nc(Nc4ccc(F)cc4)ncc3c2)ccn1 | 600 nM | > 10 µM | < 1 ×10⁻⁶ cm/s | < 1 µM |  |  |  |  |  |  |  | 
12 | CNC(=O)c1cc(Oc2ccc3nc(Nc4ccc(Br)cc4)ncc3c2)ccn1 | 310 nM | > 10 µM | < 1 ×10⁻⁶ cm/s | < 1 µM |  |  |  |  |  |  |  | 
13 | CNC(=O)c1cc(Oc2ccc3nc(Nc4ccc(C(F)(F)F)cc4)ncc3c2)ccn1 | 67 nM | > 10 µM | < 1 ×10⁻⁶ cm/s | < 1 µM |  |  |  |  |  |  |  | 
14 | CNC(=O)c1cc(Oc2ccc3nc(Nc4ccc(C(C)C)cc4)ncc3c2)ccn1 | 1 nM | > 10 µM | < 1 ×10⁻⁶ cm/s | < 1 µM |  |  |  |  |  |  |  | 
15 | CNC(=O)c1cc(Oc2ccc3nc(Nc4ccc(OC)cc4)ncc3c2)ccn1 | 390 nM | > 10 µM | < 1 ×10⁻⁶ cm/s | < 1 µM |  |  |  |  |  |  |  | 
16 | CNC(=O)c1cc(Oc2ccc3nc(Nc4ccc(OC(F)(F)F)cc4)ncc3c2)ccn1 | 80 nM | > 10 µM | < 1 ×10⁻⁶ cm/s | < 1 µM |  |  |  |  |  |  |  | 
17 | CNC(=O)c1cc(Oc2ccc3nc(Nc4ccc(Oc5ccccc5)cc4)ncc3c2)ccn1 | 600 nM | > 10 µM | < 1 ×10⁻⁶ cm/s | < 1 µM |  |  |  |  |  |  |  | 
18 | CNC(=O)c1cc(Oc2ccc3nc(Nc4ccc(-c5cccnc5)cc4)ncc3c2)ccn1 | 25000 nM | > 10 µM | < 1 ×10⁻⁶ cm/s | < 1 µM |  |  |  |  |  |  |  | 
19 | O=C(NCCO)c1cc(Oc2ccc3nc(Nc4ccc(Br)cc4)ncc3c2)ccn1 | 8600 nM | > 10 µM | < 1 ×10⁻⁶ cm/s | < 1 µM |  |  |  |  |  |  |  | 
20 | O=C(NCCN1CCCCC1)c1cc(Oc2ccc3nc(Nc4ccc(Br)cc4)ncc3c2)ccn1 | 1300 nM | > 10 µM | < 1 ×10⁻⁶ cm/s | < 1 µM |  |  |  |  |  |  |  | 
21 | CNC(=O)c1cc(Oc2ccc3nc(Nc4cccc(C(C)(C)C)c4)cnc3c2)ccn1 | 25 nM | > 10 µM | < 1 ×10⁻⁶ cm/s | < 1 µM | < 1000 nM | < 1000 nM | < 1000 nM | < 1000 nM |  |  |  | 
22 | CNC(=O)c1cc(Oc2ccc3nc(Nc4cccc(C(C)(C)C)c4)ccc3c2)ccn1 | 26 nM | > 10 µM | < 1 ×10⁻⁶ cm/s | < 1 µM | < 1000 nM | < 1000 nM | < 1000 nM | < 1000 nM |  |  |  | 
23 | CNC(=O)c1cc(Oc2ccc3c(c2)nc(Nc2cccc(C(C)(C)C)c2)n3C)ccn1 |  |  | < 1 ×10⁻⁶ cm/s | < 1 µM |  |  |  |  |  |  |  | 
